PAFAH2 inh: PAFAH2 (human) inhibition; AID 492956; recombinant PAFAH2, FP-rhodamine activity probe, fluorescence polarization; inhibition, % at 3.39 µM; Q99487; actives 0.99% (n = 340,000);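 active means inhibition above the mean over all tested compounds plus 3 SD, cut at about 30% in these data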;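 further: inhibitors block probe labeling of enzyme so polarization drops; 0% = enzyme with DMSO and 100% = wells lacking PAFAH2 protein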
PAFAH1B2 inh: inhibitors of human PAFAH1B2 | inhibition, % at 3.39 µM | AID 492953 | actives 1.2% (n = 340,000) | recombinant PAFAH1B2, FP-rhodamine activity probe, fluorescence polarization | P68402;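 active means inhibition above the mean of all tested compounds plus 3 SD, cut at about 24% in these data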;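 further: 0% = enzyme with DMSO and 100% = wells lacking PAFAH1B2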
Target sequence (P68402 whole entry, looked up): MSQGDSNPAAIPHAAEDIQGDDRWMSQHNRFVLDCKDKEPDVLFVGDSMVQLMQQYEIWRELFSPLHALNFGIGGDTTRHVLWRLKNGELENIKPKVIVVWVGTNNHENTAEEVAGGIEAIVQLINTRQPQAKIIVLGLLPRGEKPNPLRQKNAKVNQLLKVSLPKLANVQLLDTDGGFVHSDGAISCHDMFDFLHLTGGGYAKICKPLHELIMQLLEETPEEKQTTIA
ASAP1 GAP inh: ASAP1 ArfGAP inhibition. ASAP1-stimulated ARF1 GTP hydrolysis, GDP FP detection. inhibition, % at 16.5 µM. actives 0.19% (n = 360,000). AID 624377; in the data active means inhibition above about 25%;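 further: 0% = vehicle with enzyme and substrate and 100% = no enzyme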
ARFGAP1 inh: inhibitors of rat ARFGAP1 | Arfgap1-stimulated ARF1 GTP hydrolysis, GDP FP detection | inhibition, % at 16.5 µM | actives 0.26% (n = 360,000);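 active means inhibition above a per-plate limit, mean inhibition of low control wells plus 3 SD, cut at about 25% in these data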;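 further: 0% = DMSO wells with enzyme and 100% = wells lacking Arfgap1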
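Replicates: Single well per compound | Assay system: Truncated rat Arfgap1 GAP domain | Control set: No-Arfgap1 wells (100%) versus DMSO full-reaction wells (0%) | Times: Enzyme reaction 120 min at 25 °C after 20 min preincubation | Reagent: Human ARF1(Δ1-17)-GTP substrate | Measured by: Tracer-displacement fluorescence polarization with EDTA stop, 620/688 nm | Measure: Percent inhibition of Arfgap1-stimulated GTP hydrolysis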
pPAFAH FP inh: inhibitors of human plasma PAF acetylhydrolase (pPAFAH). recombinant pPAFAH, FP-rhodamine probe fluorescence polarization. inhibition, % at 3.39 µM. actives 1.5% (n = 330,000);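 active means inhibition above the mean inhibition across the screen plus 3 SD, cut at about 25% in these data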;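 further: inhibitors block binding of the rhodamine activity-based probe so polarization drops; 0% = enzyme with DMSO and 100% = wells lacking pPAFAH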
Target sequence (Q13093 whole entry, looked up): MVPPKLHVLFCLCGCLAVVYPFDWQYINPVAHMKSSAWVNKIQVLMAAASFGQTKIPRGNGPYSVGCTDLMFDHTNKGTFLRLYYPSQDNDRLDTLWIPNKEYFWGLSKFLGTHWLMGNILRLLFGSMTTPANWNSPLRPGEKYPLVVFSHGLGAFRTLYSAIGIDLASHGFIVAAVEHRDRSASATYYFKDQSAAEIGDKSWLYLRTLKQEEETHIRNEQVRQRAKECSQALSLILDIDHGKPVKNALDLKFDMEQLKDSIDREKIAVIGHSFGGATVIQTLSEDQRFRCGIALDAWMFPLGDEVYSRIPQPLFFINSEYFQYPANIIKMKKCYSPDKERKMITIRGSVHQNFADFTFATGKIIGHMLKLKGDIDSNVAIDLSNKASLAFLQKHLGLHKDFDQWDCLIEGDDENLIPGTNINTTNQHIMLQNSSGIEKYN
PAFAH1B3 inh: inhibitors of human PAFAH1B3; Q15102; recombinant PAFAH1B3, FP-rhodamine probe, fluorescence polarization; inhibition, % at 3.39 µM; actives 0.28% (n = 340,000);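 active means inhibition above the screen-wide average of all tested compounds plus 3 SD, cut at about 25% in these data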;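 further: 0% = enzyme with DMSO only and 100% = wells lacking PAFAH1B3 protein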
PAFAH2 FP conf: PAFAH2 (human) inhibition, confirmed | recombinant PAFAH2, FP-rhodamine activity probe, fluorescence polarization | actives 65% (n = 2,300) | inhibition, % at 3.39 µM | shares compounds with PAFAH2 inh;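 active means mean inhibition over three repeats above a set limit taken from the earlier primary screen, cut at about 30% in these data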;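 further: inhibitor blocks binding of rhodamine activity probe so polarization falls; 0% = enzyme with DMSO and 100% = wells lacking PAFAH2 protein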
The depositor's hits bear a star; / = no result shown. The list is not random: actives were taken first. Their share in the collection is about 2.7%.

SMILES | PAFAH2 inh | PAFAH1B2 inh | ASAP1 GAP inh | ARFGAP1 inh | pPAFAH FP inh | PAFAH1B3 inh | PAFAH2 FP conf
COc1ccc(NC(=O)N(C)C[C@H]2OCc3cn(nn3)CCCC(=O)N([C@H](C)CO)C[C@@H]2C)cc1 | / | / | -7 | 1 | / | / | /
CC(C)[C@H](NC(=O)c1ccccc1F)C(=O)OCCN1C(=O)c2ccccc2C1=O | 7 | -3 | 3 | -19 | 0 | 3 | /
Cc1nnc(SCC(=O)Nc2cc(S(=O)(=O)N3CCOCC3)ccc2C)s1 | 1 | 6 | -4 | 4 | / | 7 | /
Cc1ccc(C(=O)O/N=C/c2ccc3c(c2)OCO3)cc1 | 48* | -2 | -3 | -1 | 12 | -1 | 51*
O=C(COC(=O)C1=COCCO1)Nc1ccc(Oc2ccccc2)cc1 | 83* | -4 | 7 | -3 | 6 | -1 | 77*
Cc1ccc(NC(=O)COC(=O)c2ccccc2Cl)cc1S(=O)(=O)N(C)C | 58* | -1 | 6 | 1 | 2 | 1 | 39*
CC(=O)N(C)C[C@@H]1OCc2ccccc2-c2c(n(C)c3ccccc23)C(=O)N([C@@H](C)CO)C[C@@H]1C | / | / | 2 | 10 | / | / | /
Cc1ccc(Nc2nc(-c3c(C)nc4ncccn34)cs2)cc1 | 5 | 4 | 0 | 8 | 18 | 7 | /
C[C@@H]1CN([C@H](C)CO)S(=O)(=O)c2ccc(Br)cc2O[C@H]1CN(C)C(=O)Cc1ccccn1 | / | / | -9 | 0 | / | / | /
Cc1ccc(S(=O)(=O)N2CCCCC2)cc1NC(=O)COC(=O)c1ccccc1F | 52* | -5 | 2 | 7 | 12 | 0 | 53*
CCCc1ccc(-c2cc(NC(=O)Cc3c(C)[nH]c4ccccc34)ccc2Nc2cccnc2)cc1 | / | / | 6 | 5 | / | / | /
CCOC(=O)C1CCN(C(=O)c2ccccc2)c2scc(-c3ccccc3)c2C1=O (stereo not drawn) | / | / | 13 | 7 | / | / | /
COc1ccc(CC(=O)N/N=C(\C)c2cccc(NC(=O)C3CC3)c2)cc1 | 3 | 0 | 5 | -1 | / | -8 | /
O=C(O)c1cc(S(=O)(=O)Nc2ccc(N3CCCCC3)cc2)ccc1Cl | 12 | 9 | -4 | 7 | 14 | 6 | /
O=C(COC(=O)C1CC1)Nc1ccc2c(c1)OCO2 | 67* | -2 | 4 | 3 | 0 | -2 | 54*
CC(NC(=O)COC(=O)/C=C/c1ccc(Cl)cc1)c1ccccc1 (stereo not drawn) | 31* | 9 | 0 | 3 | 3 | 7 | 21
O=C(COC(=O)c1ccc(O)cc1)NCCCc1ccccc1 | 32* | 3 | 4 | 13 | / | 2 | 22
COCc1[nH]nc2c1C(c1ccc(F)cc1)NC2=O (stereo not drawn) | / | / | 10 | 14 | / | / | /
O=C(OCC(=O)N1CCc2ccccc21)C1=COCCO1 | 30* | 4 | 5 | 13 | 8 | 7 | 19
Cc1ccc(NC(=O)COC(=O)C2CC2)c(Br)c1 | 55* | 4 | 13 | 2 | 20 | 10 | 39*
CC(=O)NNC(=O)CCC(=O)Nc1ccccc1 | -2 | -5 | 7 | -6 | 1 | 10 | /
COc1ccc(S(=O)(=O)N2CCOCC2)cc1NC(=O)COC(=O)c1ccc([N+](=O)[O-])s1 | 40* | 15 | / | / | 11 | 24 | 40*
Cc1ccc(OCCNC(=O)[C@@H](Cc2ccccc2)NC(=O)[C@H]2O[C@@H](n3ccc(=O)[nH]c3=O)[C@H](O)[C@@H]2O)cc1C | / | / | 1 | 7 | / | / | /
Cc1c(Cl)cccc1N=Cc1ccc([N+](=O)[O-])s1 | 71* | 13 | -1 | 2 | 11 | 13 | 8
O=C(COC(=O)/C=C/c1ccc(F)cc1)NCc1ccco1 | 47* | 2 | 5 | 14 | 12 | 3 | 29
SMILES | PAFAH2 inh | PAFAH1B2 inh | ASAP1 GAP inh | ARFGAP1 inh | pPAFAH FP inh | PAFAH1B3 inh | PAFAH2 FP conf
CC(CCc1ccccc1)NC(=O)COC(=O)c1cccs1 (stereo not drawn) | 60* | 5 | -15 | -5 | 10 | 3 | 44*
N/C(Cc1ccc(Cl)cc1)=N\OC(=O)c1ccc2ccccc2c1 | 36* | 1 | 7 | -8 | 20 | -4 | 30*
COc1ccccc1CNC(=O)COC(=O)c1c[nH]c2ccccc12 | 33* | 0 | 8 | -2 | / | 6 | 18
C=CCOc1ccc(/C=C/C(=O)OCC(=O)NCc2ccco2)cc1 | 46* | 0 | -9 | -14 | 6 | 8 | 36*
COc1ccc(C(=O)OCc2nnc(-c3ccccc3)o2)cc1S(=O)(=O)N1CCOCC1 | 79* | 0 | 5 | 1 | -4 | 0 | 71*
CCC(C)(C)C1CCc2c(sc(NC(=O)c3ccoc3C)c2C(N)=O)C1 (stereo not drawn) | 14 | 1 | -2 | -2 | 4 | 2 | /
CC1CCCC(NC(=O)COC(=O)c2n[nH]c3ccccc23)C1C (stereo not drawn) | 79* | 5 | -3 | 10 | -11 | 5 | 72*
CN1/C(=C\C=O)C(C)(C)c2ccccc21 | 1 | 0 | -5 | -8 | -5 | -3 | /
COc1cccc(/C=C/C(=O)OCC(=O)NCCC2=CCCCC2)c1OC | 66* | -1 | 1 | -5 | 14 | -1 | 55*
CCSC1=N/C(=C\c2ccc(C(=O)O)cc2)C(=O)S1 | 31* | 0 | 10 | 0 | 2 | 11 | 15
O=C(Nc1ccc([N+](=O)[O-])cc1)c1ccccc1F | -1 | -1 | -11 | 2 | 0 | 3 | /
NC(=O)NN=C1CCC(O)CC1CC(=O)O (stereo not drawn) | / | / | 5 | -4 | / | / | /
Cc1ccccc1C(=O)N[C@H](C(=O)N1CCC[C@H]1C(=O)NCc1ccccc1)c1ccccc1 | / | / | 10 | -1 | / | / | /
O=c1oc2ccccc2c(Nc2ccc3ccccc3c2)c1[N+](=O)[O-] | 34* | 7 | / | / | 18 | 3 | 28
CC(C)NC(=O)COC(=O)c1ccc(O)cc1 | 48* | 3 | -3 | -9 | -4 | 5 | 24
CCOC(=O)c1ccc(NC(C)=O)c([N+](=O)[O-])c1 | 3 | 4 | 3 | 6 | 4 | 2 | /
CN1/C(=C\C(=O)COC(=O)c2ccco2)C(C)(C)c2ccccc21 | 33* | 8 | -4 | 0 | -5 | 7 | 37*
N#Cc1ccccc1NC(=O)COC(=O)c1ccc(F)cc1F | 46* | 1 | 5 | 1 | 16 | 11 | 17
C[C@@H]1CN([C@H](C)CO)C(=O)c2cc(NS(=O)(=O)c3ccccc3)ccc2O[C@@H](C)CCCCO[C@@H]1CN(C)Cc1ccc(Cl)c(Cl)c1 | / | / | 12 | 7 | / | / | /

Screens: PubChem BioAssay, The Scripps Research Institute Molecular Screening Center
